# Source: PubChem (The Scripps Research Institute Molecular Screening Center)
# SIAE inh = human SIAE inhibitors, primary screen, biochemical, fluorescence polarization, FP-Rh probe, 1536-well HTS. Sialate O-acetylesterase (Homo sapiens), Q9HAT2. SIAE FP-Rh probe binding. inhibition, % at 9.66 µM. actives 0.69% (n = 370,000);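 active = inhibition above a cutoff: mean of compounds within the control limits plus 3 SD of those, cut at about 17% in these data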;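 note: 0% = plate median of compound wells and 100% = probe without SIAE protein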
# HTRA1 inh = HTRA1 serine protease inhibitors, primary screen, biochemical, fluorescence polarization, HTS. recombinant HTRA1, FP-rhodamine activity-based probe. Q92743. actives 0.5% (n = 340,000). inhibition, % at 5.96 µM; in the data active = inhibition above about 36%;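 note: 0% = enzyme with DMSO and 100% = wells lacking enzyme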
# Target sequence (Q92743 whole entry, looked up): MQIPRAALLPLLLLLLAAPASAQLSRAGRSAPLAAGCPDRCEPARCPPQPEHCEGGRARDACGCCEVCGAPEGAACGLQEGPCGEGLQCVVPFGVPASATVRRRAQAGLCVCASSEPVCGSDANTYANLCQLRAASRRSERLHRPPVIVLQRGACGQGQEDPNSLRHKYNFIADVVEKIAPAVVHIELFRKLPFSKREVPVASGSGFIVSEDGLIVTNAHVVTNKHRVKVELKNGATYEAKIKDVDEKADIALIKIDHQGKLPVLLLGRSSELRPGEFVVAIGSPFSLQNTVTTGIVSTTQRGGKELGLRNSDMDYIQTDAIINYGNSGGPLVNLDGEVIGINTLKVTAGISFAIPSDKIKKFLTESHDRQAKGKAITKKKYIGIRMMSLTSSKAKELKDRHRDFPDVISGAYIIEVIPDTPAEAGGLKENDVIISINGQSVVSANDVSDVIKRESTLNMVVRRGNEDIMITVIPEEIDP
# mABHD4 FP = ABHD4 inhibitors, primary screen, biochemical, fluorescence polarization, mouse; actives 0.54% (n = 370,000); inhibition, % at 8.92 µM; purified mABHD4, FP-Rh probe fluorescence polarization;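 active = inhibition exceeding the mean over every tested compound plus 3 SD, cut at about 30% in these data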;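 note: 0% = plate median of compound wells and 100% = S159A mutant with DMSO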
#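 Test system: mouse ABHD4 enzyme, wild type. Reagent: FP-Rh fluorescent activity-based probe, added after compound pre-incubation. Timing: pre-incubation 45 min, probe exposure 60 min, at 25 °C. Technique: FP readout, ex 525 nm / em 598 nm. Benchmarks: high control S159A mutant with DMSO, low control median of compound wells.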
# PRMT1 inh = PRMT1 methyltransferase inhibitors, primary screen, biochemical, fluorescence polarization; recombinant PRMT1, activity-based probe fluorescence polarization; actives 1.3% (n = 370,000); Protein arginine N-methyltransferase 1 (Homo sapiens), Q99873; inhibition, % at 2.79 µM; AID 652257, 2013;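 active = inhibition above about 21% made by adding two undisclosed values, limit read from the data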
# rCAG RNA binder = binders of r(CAG) RNA repeats, primary screen, biochemical, fluorescence. r(CAG) RNA repeat, TO-PRO-1 dye displacement fluorescence. inhibition, % at 3 µM. actives 1.3% (n = 370,000). AID 651821, 2012;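 active = inhibition above the plate cutoff, the mean of all test compounds on that plate plus 3 SD, cut at about 35% in these data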;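 note: 0% = DMSO alone and 100% = 100 µM mitoxantrone as full dye displacement; higher means more dye released from RNA so lower well fluorescence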
# SIAE confirm = human SIAE inhibitors, retest, confirmation, biochemical, fluorescence polarization, FP-Rh probe, triplicate. shares compounds with SIAE inh. SIAE FP-Rh activity-based probe. inhibition, % at 9.66 µM. actives 13% (n = 2,300);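 active = mean inhibition of the replicates above the hit cutoff set in the primary screen, cut at about 17% in these data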;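 note: 0% = SIAE with DMSO and probe and 100% = probe without SIAE; inhibitors lower polarization as more probe stays unbound to SIAE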
# * hit, by the source's call; / = not tested or not shown. This is a sample that favours compounds with a hit; in the whole collection about 3.3% have one here.
SMILES,SIAE inh,HTRA1 inh,mABHD4 FP,PRMT1 inh,rCAG RNA binder,SIAE confirm
COC(=O)C1CCCN(C(=O)C(Cc2ccc3c(c2)OCO3)NC(C)=O)C1 (stereo not drawn),-1,/,-2,-1,1,/
COC(=O)c1ccc(Oc2nc3c(c(=O)n(C)c(=O)n3C)n2CCC(C)C)cc1,28*,5,-3,-1,0,-3
O=C(N/N=C\c1cc(Br)ccc1O)c1ccc(S(=O)(=O)N2CCCCC2)cc1,32*,26,7,0,6,39*
Cc1cnc(C(=O)OCC(=O)c2ccc(-c3ccccc3)cc2)cn1,2,-4,1,1,0,/
COc1ccc(Nc2nc(-c3cccc(OC)c3O)nc3ccccc23)cc1,18*,15,20,-3,29,-29
COC(=O)C(N)Cc1ccc(O)cc1 (stereo not drawn),6,-5,-2,-1,0,/
O=C(Cc1csc(NC(=O)Nc2ccc(Cl)cc2)n1)NCc1ccccn1,1,-15,-6,-1,30,/
O=C(CNC(=O)C1CCCCC1)Nc1ccccc1Cl,80*,8,-6,-1,-1,-1
Cc1cccc(NC(=O)CN2C(=O)N/C(=C/c3cc(C)n(C(C)C)c3C)C2=O)c1,23*,1,-2,0,12,1
COc1cc(NC(=O)[C@H]2O[C@@H](n3ccc(N)nc3=O)[C@H](O)[C@@H]2O)cc(OC)c1OC,26*,/,-1,4,-1,20*
CN(C)N1C(N)=C(C#N)C(c2ccccc2F)C2=C1CC(C)(C)CC2=O (stereo not drawn),25*,9,-1,-1,0,3
CC(C)(C)c1ccc(C(=O)NCC(=O)N2CCCCCC2)cc1,21*,-6,5,0,-5,-2
O=C(COc1cccnc1[N+](=O)[O-])NCCc1ccc(F)cc1,-4,3,1,-1,-4,/
Cc1cnc(C(=O)Oc2ccc(-c3ccccc3)cc2)cn1,17*,-3,3,2,0,-7
CNC(=O)c1c(NC(=O)c2ccc(S(=O)(=O)N3CCCCC3C)cc2)sc2c1CCN(C)C2 (stereo not drawn),17*,-2,-1,-3,-2,6
Cc1ccc2nc(CN(C)C(=O)[C@@H](Cc3ccccc3)NC(=O)[C@H]3O[C@@H](n4cnc(C(N)=O)n4)[C@H](O)[C@@H]3O)[nH]c2c1,68*,/,-9,-4,5,74*
COc1ccc(-c2nc(-c3ccccc3)c(-c3cc([N+](=O)[O-])ccc3C)[nH]2)cc1OC,3,0,4,-3,4,/
COC(=O)c1ccc(COc2ccccc2/C=C(\C#N)C(=O)Nc2ccc(C)cc2)cc1,-5,-2,-6,3,-2,/
O=C(Nc1ccc(Oc2ncnc3cc(Cl)ccc23)nc1)c1cccs1,-4,7,6,2,-1,/
Cc1cc2c(cc1C)-c1c(ssc1=Nc1ccc(S(N)(=O)=O)cc1)C(C)(C)N2,13,12,1,0,13,/
O=C(CN1C(=O)NC2(CCCCC2)C1=O)N1CCN(S(=O)(=O)c2cccc([N+](=O)[O-])c2)CC1,18*,3,4,1,1,2
C=C(C)C1CC=C(C)/C(=N\NC(=O)CCC(=O)Nc2ccc(C)c(C)c2)C1 (stereo not drawn),-1,2,0,0,-3,/
CC(C)CN1C(=O)C[C@@]2(C(=O)N(C)c3ccc(NS(=O)(=O)c4ccc(F)cc4)cc32)C1c1ccccc1 (stereo partly drawn),-3,/,6,-2,4,/
c1ccc2c(c1)CCN(C1=Nc3cccc4cccc1c34)C2,30*,17,9,1,2,1
O=C(Nc1ccccc1N1CCOCC1)c1cc(-c2ccncc2)nc2ccccc12,22*,10,7,-2,2,2
SMILES,SIAE inh,HTRA1 inh,mABHD4 FP,PRMT1 inh,rCAG RNA binder,SIAE confirm
O=C(N/N=C/c1ccc(-n2ccnc2)cc1)c1cccs1,7,-3,-14,0,-1,/
CC1CCN(C(=O)CSc2nnc(CNC(=O)c3ccco3)o2)CC1,22*,2,0,-1,-1,1
O=c1c(-c2ccc(O)cc2)coc2cc(O)ccc12,3,-4,13,2,4,/
Cc1ccc(CNC(=O)[C@H]2O[C@@H](n3ccc(N)nc3=O)[C@H](O)[C@@H]2O)o1,25*,/,6,0,2,19*
NC(=O)c1nsc(C(=O)N(c2cccc(F)c2)C(C(=O)NCC2CCCO2)c2c[nH]c3ccccc23)c1N (stereo not drawn),-10,-20,-9,2,4,/
CCOc1cc(/C=N/Nc2nc(-c3cccc(S(=O)(=O)N4CCCC4)c3)cs2)ccc1O,21*,18,1,3,25,-1
COc1ccc(C(=O)Nc2c(N)nc(SCC(=O)Nc3ccc(NC(C)=O)cc3)[nH]c2=O)cc1OC,18*,-2,-5,1,4,-5
CCC(c1ccccc1)c1noc(CCN(CC)CC)n1 (stereo not drawn),20*,-1,-4,-2,-1,0
Cc1nnc(N(C)C(=O)c2ccccn2)s1,32*,3,2,1,1,4
CSc1ccc(Oc2cccc3c2S(=O)(=O)N(C2CC2)C[C@@H](COCc2ccccc2)O3)cc1C,-1,/,-2,0,8,/
CN(c1cccnc1)c1ccc(NC(=O)CCc2c[nH]c3ccccc23)cc1Br,32*,/,23,11,14,45*
Cc1cccc(C)c1NC(=O)C(c1ccccc1OC(F)(F)F)N1CCN(C/C=C/c2ccccc2)CC1 (stereo not drawn),3,/,2,-4,1,/
Cn1c(=O)oc2ccc(S(=O)(=O)Nc3ccc(Cl)cc3[N+](=O)[O-])cc21,-3,/,9,3,19,/
CCc1noc(C)c1C(=O)N(C)CC(=O)Nc1ccccc1Br,-1,3,-3,-4,-1,/
CCN(C(=O)[C@@H](C)[C@@H](O)c1ccc(C(C)=O)cc1)c1ccccc1,0,/,0,4,1,/
COCCn1c(C)cc(C2=NNC(=NC3CC3)SC2)c1C,25*,10,4,10,4,2
Cc1ccc(SC[C@H](CC(C)C)N2CCN(CCc3ccccc3)CCC2=O)cc1,-1,-47,-13,1,-4,/
Nc1nc2c(ncn2[C@@H]2O[C@H](C(=O)NC3CCCCC3)[C@@H](O)[C@H]2O)c(=O)[nH]1,49*,/,-2,0,1,43*
CCN1C(=O)/C(=C2/C(=O)N3c4c(cc(OC(C)=O)cc42)C(C)=CC3(C)C)SC1=S,17*,0,12,2,8,7
COc1ccc(C(=O)Nc2ccc(N3CCOCC3)cc2)cc1S(=O)(=O)NC1CCCC1,17*,4,2,1,-4,-6
